One series deals with Plasmodium berghei. The experiment in a line: Antiplasmodial activity against GFP-expressing gametocytes of Plasmodium berghei sporozoites in Anopheles stephensi mosquitoes feeded on blood from infected Swiss mouse assessed as reduction in number of oocysts in mosquito midgut at 100 mg/kg, ip pretreated for 1.5 hrs followed by blood feeding of mosquito and measured at 8 days post mosquitoes infection by fluorescence microscopic method relative to control. It is filed as functional. Further details: scale not given: the % may be the effect or the level left. The method in brief:
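Swiss mice (female, 6 weeks) infected i.p. with PbGFP-infected red cells (200 µL, 3000 parasites/µL). Gametocytes monitored 4 days by Giemsa smear and exflagellation. Hybrid given i.p. at 100 mg/kg in DMSO 1.5 h before A. stephensi fed 1 h on mice with 1% gametocytes. Controls were untreated and DMSO-treated mice. Thirty mosquitoes per group dissected after 8 days. Midgut oocysts counted by fluorescence microscopy against control mosquitoes taken as 100%.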

Series [1] has as its system Mus musculus. Description: Acute toxicity in BALB/c mouse assessed as effect on total bilirubin level at 300 to 500 mg/kg, po administered as single dose measured at day 14. The format is organism-based. Particulars: in vivo.
The test system of series [2] is Plasmodium yoelii. Description: Antiplasmodial activity against Plasmodium yoelii 17XNL sporozoites infected in BALB/c mouse assessed as pre-patent time period of parasitaemia at 100 mg/kg, po measured at day 4 by […]. The format is functional. A digest of the protocol:
(§1)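 BALB/c mice (6-8 weeks, 20-23 g), n=4 per hybrid group and n=5 per control. Dosed orally at 100 mg/kg (100 µL) on days -1, 0, +1 and +2. Vehicle was DMSO 100%; primaquine diphosphate given at 30 mg/kg daily. On day 0, 5 x 10^3 cryopreserved P. yoelii 17XNL sporozoites injected i.v. Parasitaemia read by Giemsa smear and SYBR Green flow cytometry. Groups compared by Kruskal-Wallis test.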
In general terms: A flow cytometer gives signals particle by particle.

A short description of series [3]: Cytotoxicity against human primary hepatocytes assessed as reduction in cell viability after 48 hrs by MTT assay. The format is cell-based, Hepatocyte. A digest of the protocol: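 Cells seeded at 2 × 10^5 per well and allowed 24 h at 37°C, 5% CO2 to form a monolayer. Dilutions added in triplicate and incubated 48 h. MTT (2 mg/mL) then added for 4 h, followed by DMSO for 20 min at room temperature. Absorbance read at 550 nm; DMSO diluent and untreated cells served as negative controls. CC50 derived from the curve.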
In general terms: Tetrazolium dyes change colour on reduction, which living cells bring about.

Series [4] concerns Plasmodium yoelii. The experiment in a line: Potency index, ratio of primaquine IC50 to compound IC50 for GFP-expressing Plasmodium yoelii sporozoites infected in human HepG2 cells expressing CD81. It is filed as functional.
A further series relates to Plasmodium falciparum. The experiment in a line: Antiplasmodial activity against the multidrug-resistant Plasmodium falciparum […] infected in human red blood cells assessed as reduction in parasite growth after 48 hrs by Hoechst 33342 staining based flow cytometric analysis. It is filed as functional, organism-based. A digest of the protocol: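 Ring-stage cultures (>80% rings) at 1% parasitaemia in A+ human erythrocytes, 2% haematocrit. Medium RPMI 1640 with 10% A+ serum, 37°C, 5% CO2/5% O2. Compounds in DMSO at 1.56–100 µg/mL final, DMSO ≤1%. After 48 h, cells stained with Hoechst 33342 and 1×10^4 counted by flow cytometry. IC50 from logistic dose-response regression; three independent experiments in triplicate.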

A short description of series [5]: Genotoxicity in Salmonella typhimurium TA1535 harboring pSK1002 assessed as bacterial survival at 0.001 to 0.063 mg/ml after 4 hrs in absence of Sprague-Dawley rat liver S9 fraction by SOS/umu assay relative to control. Particulars: salmonella enterica subsp. enterica serovar typhimurium; read-out: Survival. It is filed as toxicity, organism-based. The method in brief:
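Log-phase S. typhimurium TA1535/pSK1002 (OD600 0.15–0.4) exposed for 4 h at 37°C with shaking, with 10% rat S9 mix or PBS. Eleven twofold dilutions tested from 1 mg/mL final; DMSO as solvent control. A600 read. Survival expressed as % of negative-control A600.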

Series [6] is described as follows: Selectivity index, ratio of CC50 for human HepG2 cells expressing CD81 to IC50 for GFP-expressing Plasmodium yoelii sporozoites. It is filed as toxicity. Particulars: read-out: Ratio CC50/IC50. The method in brief:
(§2)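 Selectivity index = CC50 (matching cell) / IC50 (matching parasite). Cell–parasite pairs: HepG2-CD81 with P. yoelii, HepG2 with P. berghei, human hepatocytes with P. falciparum.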

The subject of series [7] is Mus musculus. The experiment in a line: Acute toxicity in BALB/c mouse assessed as effect on blood urea nitrogen level at 300 to 500 mg/kg, po administered as single dose measured at day 14. The format is organism-based. To be noted: in vivo.
The test system of series [8] is Mus musculus. The experiment in a line: Acute toxicity in BALB/c mouse assessed as appearance of bright hair without erection at 300 to 500 mg/kg, po administered as single dose measured every day for 14 days. The format is organism-based. Particulars: in vivo, 336 h. A digest of the protocol:
(§3)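 Female BALB/c mice, 6-8 weeks old, 20-23 g, in groups of three. Single oral dose of 300 or 500 mg/kg; vehicle DMSO 100% given to controls. Mice watched for signs of toxicity for 4 h after dosing. Physical appearance, injury, pain and illness recorded daily for 14 days. Euthanasia in a CO2 chamber on day 14 or earlier if suffering.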

Series [9] deals with Mus musculus. The experiment in a line: Acute toxicity in BALB/c mouse assessed as appearance of clear and bright eyes at 300 to 500 mg/kg, po administered as single dose measured every day for 14 days. It is filed as organism-based. Particulars: in vivo, 336 h. A digest of the protocol: as §3
Series [10] has as its system Plasmodium yoelii. The experiment in a line: Antiplasmodial activity against Plasmodium yoelii 17XNL sporozoites infected in BALB/c mouse assessed as parasite burden at 100 mg/kg, po measured at day 4 by […] (reference value: 0.06%). The format is functional. A digest of the protocol:
as §1

Series [11] concerns Mus musculus. The experiment in a line: Induction of alanine transferase level in BALB/c mouse at 300 to 500 mg/kg, po administered as single dose measured at day 14 (reference value: 34 to 78 U/L). Particulars: in vivo. The format is organism-based. The method in brief: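 BALB/c female mice (6-8 weeks, 20-23 g), groups of three, given one oral dose of 300 or 500 mg/kg; DMSO 100% vehicle for controls. Observed 4 h after dosing, then daily for 14 days. Euthanized on day 14 or on signs of suffering. Blood biochemistry, including alanine transferase, compared with the range in untreated mice.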

Series [12] deals with Mus musculus. Description: Acute toxicity in BALB/c mouse assessed as effect on feeding habbit at 300 mg/kg, po administered as single dose measured every day for 14 days. It is filed as organism-based. Particulars: in vivo, 336 h. The method in brief:
as §3

Series [13] in a line: Genotoxicity in Salmonella typhimurium TA1535 harboring pSK1002 assessed as umu gene induction at 0.001 to 0.063 mg/ml after 4 hrs in presence of Sprague-Dawley rat liver S9 fraction by beta-galactosidase reporter gene assay relative to control. Particulars: salmonella enterica subsp. enterica serovar typhimurium; read-out: FC. The format is toxicity, organism-based. A digest of the protocol:
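SOS/umu test, 4 h at 37°C, with S9 mix or PBS. Positive controls 4-NQO (2.5 µg/mL final, no S9) and 2-AA (0.0125 mg/mL final, with S9). Aliquots incubated with ONPG 0.9 mg/mL in B-buffer for 30 min at 28°C, then stopped with 1 M Na2CO3. Activity calculated as A420/A600. Induction factor is the ratio to the DMSO control; genotoxic if ≥2 at ≥80% survival.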
(In general: In a reporter assay the amount or activity of a reporter protein is the signal.)

Series [14] can be described thus: Selectivity index, ratio of CC50 for human primary hepatocytes to IC50 for GFP-expressing Plasmodium falciparum sporozoites. It is filed as toxicity. Particulars: read-out: Ratio CC50/IC50. A digest of the protocol: as §2
The subject of series [15] is Plasmodium yoelii. The experiment in a line: Antiplasmodial activity against Plasmodium yoelii 17XNL sporozoites infected in BALB/c mouse assessed as decrease in parasitaemia in blood at 100 mg/kg, po measured at day 4 by […] relative to control. It is filed as functional. Also noted: scale not given: the % may be the effect or the level left. The method in brief: as §1

Molecules are shown by their SMILES. pIC50: −log10 of the molar value.

Broadly, the CC50 is the concentration that lowers cell viability or growth by half. One may read the pIC50 as the negative decadic logarithm of the IC50, by convention in mol/L. Consider `COc1cc(NC(C)CCCNC(=O)c2c(C)[n+]([O-])c3ccccc3[n+]2[O-])c2ncccc2c1` (configuration not stated), for which the Activity in the series with Plasmodium berghei is on record as 92%; with Mus musculus [1] it was “Non-Toxic”; with Mus musculus [7], “Non-Toxic”; with Mus musculus [8], “Non-Toxic”; in the series on Mus musculus [9], “Non-Toxic”; with Plasmodium yoelii [10], 0%. Also, the figures for the Activity in the series on Mus musculus [11], with Mus musculus [12] and in the series on Plasmodium yoelii [15] were 82 U/L, “Non-Toxic” and 95.97%, respectively. Also, in the series on Plasmodium yoelii [2], the Time turned out to be 24 h. Besides, in series [3], the CC50 at 48 h is more than 213 µM. Besides, the “Ratio IC50” value in the series with Plasmodium yoelii [4] was found to be 1.5. In the series with Plasmodium falciparum, the pIC50 was 4.17. For the same compound, in [5], the viability at 4 h was more than 80%. In addition, the selectivity ratio came out at 153 in series [6] and 39.5 in series [14]. Besides, in [13], the fold induction at 4 h is less than 2.
